Experiments:
Rattus norvegicus [1] = test: In vivo deiodination in 1 hour after administration of compound; type: functional
Summary of the method: (§1)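 In immature female Fischer rats given 3 μCi (111 kBq) of 125I-steroid iv, deiodination was estimated from thyroid PDK at 1, 2 or 5 h, or at 2 h with 60 μg co-injected estradiol. Thyroid uptake after [125I]NaI injection at the same time interval was taken as 100%.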

Rattus norvegicus [2] = test: In vivo deiodination in 2 hour after administration of compound; type: functional; summary of the method: as §1
Rattus norvegicus [3] = test: In vivo deiodination in 2 hour after administration of compound in presence of 60 microg of estradiol; type: functional; summary of the method: as §1
Rattus norvegicus [4] = test: In vivo deiodination in 5 hr after administration of compound; type: functional; summary of the method: as §1
Rattus norvegicus [5] = test: Mean uptake in adrenals 1 hr after intravenous injection of 3 microCi (111 kBq) of the compound; type: functional, Adrenal gland
Summary of the method: (§2)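 Immature female Fischer rats (24 days old, 55-60 g) had free access to food and water. They were warmed under an infrared lamp, then given 200 μL HPLC-purified 125I-labeled steroid (3 μCi, 111 kBq) in saline with 9% ethanol and 1% Tween 80 via the lateral tail vein. Where stated, 60 μg unlabeled estradiol was co-injected. Rats were killed at 1, 2 or 5 h. Tissues were KCl-washed, blotted, weighed and gamma-counted against a reference of the injectate. Results are PDK (% dose × kg/g), mean and SD of three rats.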

Rattus norvegicus [6] = test: Mean uptake in adrenals 2 hr after intravenous injection of 3 microCi (111 kBq); type: functional, Adrenal gland; summary of the method: as §2
Rattus norvegicus [7] = species: Rattus norvegicus; test: Effect of Co-injection with estradiol on the uterus to blood ratio (Co-injected with 60 microg of estradiol (E2)); type: functional
Summary of the method: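 Immature female Fischer rats (24 days, 55-60 g) received 3 μCi (111 kBq) 125I-labelled steroid iv via the lateral tail vein, in 200 μL 9% ethanol-saline with 1% Tween 80, co-injected with 60 μg unlabelled estradiol. Killed at 2 h. Uterus and blood were KCl-washed and gamma-counted as PDK. Ratio is the mean of three rats; % change is versus tracer-only animals.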

Rattus norvegicus [8] = test: Mean uptake in uterus 2 hr after intravenous injection of 3 microCi (111 kBq); type: functional
Summary of the method: (§3)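 Immature female Fischer rats (24 days old, 55-60 g), food and water free. 3 μCi (111 kBq) HPLC-purified 125I-labeled steroid given iv via lateral tail vein in 200 μL saline containing 9% ethanol and 1% Tween 80; receptor-saturation group co-injected with 60 μg unlabeled estradiol. Sacrificed at set times; uterus washed with 0.154 M KCl, blotted, weighed, gamma counted against injected reference; expressed as PDK (% dose × kg/g), mean of three rats.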

Rattus norvegicus [9] = test: Mean uptake in uterus 2 hr after intravenous injection of 3 uM Ci (111 kBq) in presence of 60 ug coinjected estradiol; type: functional; summary of the method: as §3
Rattus norvegicus [10] = test: Mean uptake in uterus 1 hr after intravenous injection of 3 microCi (111 kBq) of the compound; type: functional; summary of the method: as §2
Rattus norvegicus [11] = test: Mean uptake in uterus 5 hr after intravenous injection of 3 microCi (111 kBq); type: functional; summary of the method: as §3
Rattus norvegicus [12] = test: Mean uptake in blood 5 hr after intravenous injection of 3 microCi (111 kBq); type: functional; summary of the method: as §2
Rattus norvegicus [13] = test: Mean uptake in adrenals 2 hr after intravenous injection of 3 microCi (111 kBq) in presence of 60 ug coinjected estradiol; type: functional, Adrenal gland; summary of the method: as §2
Rattus norvegicus [14] = test: Mean uptake in adrenals 5 hr after intravenous injection of 3 microCi (111 kBq); type: functional, Adrenal gland; summary of the method: as §2
Rattus norvegicus [15] = test: Mean uptake in blood 1 hr after intravenous injection of 3 microCi (111 kBq) of the compound; type: functional; summary of the method: as §2
Rattus norvegicus [16] = test: Mean uptake in blood 2 hr after intravenous injection of 3 microCi (111 kBq); type: functional; summary of the method: as §2
Rattus norvegicus [17] = test: Mean uptake in blood 2 hr after intravenous injection of 3 microCi (111 kBq) in presence of 60 ug coinjected estradiol; type: functional; summary of the method: as §2
Rattus norvegicus [18] = test: Mean uptake in brain 1 hr after intravenous injection of 3 microCi (111 kBq) of the compound; type: functional; summary of the method: as §2
Rattus norvegicus [19] = test: Mean uptake in brain 2 hr after intravenous injection of 3 microCi (111 kBq); type: functional; summary of the method: as §2
Rattus norvegicus [20] = test: Mean uptake in brain 2 hr after intravenous injection of 3 uM Ci (111 kBq) in presence of 60 ug coinjected estradiol; type: functional; summary of the method: as §2
Rattus norvegicus [21] = test: Mean uptake in kidneys 1 hr after intravenous injection of 3 microCi (111 kBq) of the compound; type: functional; summary of the method: as §2
Rattus norvegicus [22] = test: Mean uptake in kidneys 2 hr after intravenous injection of 3 microCi (111 kBq); type: functional; summary of the method: as §2
Rattus norvegicus [23] = test: Mean uptake in kidneys 2 hr after intravenous injection of 3 microCi (111 kBq) in presence of 60 ug coinjected estradiol; type: functional, Kidney; summary of the method: as §2
Rattus norvegicus [24] = test: Mean uptake in kidneys 5 hr after intravenous injection of 3 microCi (111 kBq); type: functional; summary of the method: as §2
Rattus norvegicus [25] = test: Mean uptake in liver 2 hr after intravenous injection of 3 microCi (111 kBq); type: functional; summary of the method: as §2
Rattus norvegicus [26] = test: Mean uptake in ovaries 2 hr after intravenous injection of 3 uM Ci (111 kBq) in presence of 60 ug coinjected estradiol; type: functional, Female gonad; summary of the method: as §2
Rattus norvegicus [27] = test: Mean uptake in ovaries 5 hr after intravenous injection of 3 microCi (111 kBq); type: functional, Female gonad; summary of the method: as §2
Rattus norvegicus [28] = test: Mean uptake in spleen 1 hr after intravenous injection of 3 microCi (111 kBq) of the compound; type: functional; summary of the method: as §2
Rattus norvegicus [29] = test: Mean uptake in spleen 2 hr after intravenous injection of 3 uM Ci (111 kBq); type: functional; summary of the method: as §2
Rattus norvegicus [30] = test: Mean uptake in spleen 2 hr after intravenous injection of 3 uM Ci (111 kBq) in presence of 60 ug coinjected estradiol; type: functional; summary of the method: as §2
Rattus norvegicus [31] = test: Mean uptake in spleen 5 hr after intravenous injection of 3 microCi (111 kBq); type: functional; summary of the method: as §2
Rattus norvegicus [32] = test: Mean uptake in thyroid 2 hr after intravenous injection of 3 microCi (111 kBq); type: functional, Thyroid gland; summary of the method: as §2
Rattus norvegicus [33] = test: Mean uptake in thyroid 2 hr after intravenous injection of 3 microCi (111 kBq) in presence of 60 ug coinjected estradiol; type: functional, Thyroid gland; summary of the method: as §2
Rattus norvegicus [34] = test: Mean uptake in thyroid 1 hr after intravenous injection of 3 microCi (111 kBq) of the compound; type: functional, Thyroid gland; summary of the method: as §2
Rattus norvegicus [35] = test: Mean uptake in liver 2 hr after intravenous injection of 3 microCi (111 kBq) in presence of 60 ug coinjected estradiol; type: functional; summary of the method: as §2
Rattus norvegicus [36] = test: Mean uptake in liver 5 hr after intravenous injection of 3 microCi (111 kBq); type: functional; summary of the method: as §2
Rattus norvegicus [37] = test: Mean uptake in lungs 1 hr after intravenous injection of 3 microCi (111 kBq) of the compound; type: functional; summary of the method: as §2
Rattus norvegicus [38] = test: Mean uptake in lungs 2 hr after intravenous injection of 3 microCi (111 kBq); type: functional; summary of the method: as §2
Rattus norvegicus [39] = test: Mean uptake in lungs 2 hr after intravenous injection of 3 microCi (111 kBq) in presence of 60 ug coinjected estradiol; type: functional; summary of the method: as §2
Rattus norvegicus [40] = test: Mean uptake in lungs 5 hr after intravenous injection of 3 microCi (111 kBq); type: functional; summary of the method: as §2
Rattus norvegicus [41] = test: Mean uptake in muscle 1 hr after intravenous injection of 3 microCi (111 kBq) of the compound; type: functional, Muscle tissue; summary of the method: as §2
Rattus norvegicus [42] = test: Mean uptake in muscle 2 hr after intravenous injection of 3 microCi (111 kBq); type: functional, Muscle tissue; summary of the method: as §2
Rattus norvegicus [43] = test: Mean uptake in muscles 5 hr after intravenous injection of 3 microCi (111 kBq); type: functional, Muscle tissue; summary of the method: as §2
Rattus norvegicus [44] = test: Mean uptake in ovaries 1 hr after intravenous injection of 3 microCi (111 kBq) of the compound; type: functional, Female gonad; summary of the method: as §2
Rattus norvegicus [45] = test: Mean uptake in ovaries 2 hr after intravenous injection of 3 microCi (111 kBq); type: functional, Female gonad; summary of the method: as §2
Rattus norvegicus [46] = test: Mean uptake in liver 1 hr after intravenous injection of 3 microCi (111 kBq) of the compound; type: functional; summary of the method: as §2

Which Deiodination (Rattus norvegicus [1]) does the source give for `C[C@]12CC[C@@H]3c4ccc(O)cc4CC[C@H]3[C@@H]1CC[C@@]2(O)/C=C\[125I]` here?
Its Deiodination is 3.8%.

And the Deiodination (Rattus norvegicus [2])?
Its Deiodination is 2.8%.

And the Deiodination (Rattus norvegicus [3])?
Its Deiodination is 3.7%.

What about the Deiodination (Rattus norvegicus [4]) of the same compound?
The Deiodination was 17%.

And the PDK (Rattus norvegicus [5])?
The PDK was 154.

What about the PDK (Rattus norvegicus [6]) of the same compound?
Its PDK is 67.

And the Change (Rattus norvegicus [7])?
Its Change is -78%.

And the “Uterus to blood ratio” value (Rattus norvegicus [7])?
Its value is 3.

What about the PDK (Rattus norvegicus [8]) of the same compound?
Its PDK is 166.

What about the PDK (Rattus norvegicus [9]) of the same compound?
The PDK was 41.

What about the PDK (Rattus norvegicus [10]) of the same compound?
The PDK was 228.

And the PDK (Rattus norvegicus [11])?
Its PDK is 106.

What about the PDK (Rattus norvegicus [12]) of the same compound?
The PDK was 17.

And the PDK (Rattus norvegicus [13])?
Its PDK is 77.

And the PDK (Rattus norvegicus [14])?
The PDK was 23.

And the PDK (Rattus norvegicus [15])?
The PDK was 16.

What about the PDK (Rattus norvegicus [16]) of the same compound?
Its PDK is 12.

And the PDK (Rattus norvegicus [17])?
Its PDK is 14.

What about the PDK (Rattus norvegicus [18]) of the same compound?
Its PDK is 34.

What about the PDK (Rattus norvegicus [19]) of the same compound?
The PDK was 11.

What about the PDK (Rattus norvegicus [20]) of the same compound?
Its PDK is 14.

And the PDK (Rattus norvegicus [21])?
The PDK was 58.

What about the PDK (Rattus norvegicus [22]) of the same compound?
Its PDK is 32.

What about the PDK (Rattus norvegicus [23]) of the same compound?
Its PDK is 29.

And the PDK (Rattus norvegicus [24])?
Its PDK is 20.

What about the PDK (Rattus norvegicus [25]) of the same compound?
Its PDK is 84.

What about the PDK (Rattus norvegicus [26]) of the same compound?
The PDK was 36.

And the PDK (Rattus norvegicus [27])?
The PDK was 50.

What about the PDK (Rattus norvegicus [28]) of the same compound?
Its PDK is 19.

And the PDK (Rattus norvegicus [29])?
Its PDK is 11.

And the PDK (Rattus norvegicus [30])?
The PDK was 10.

What about the PDK (Rattus norvegicus [31]) of the same compound?
The PDK was 9.

What about the PDK (Rattus norvegicus [32]) of the same compound?
Its PDK is 3718.

And the PDK (Rattus norvegicus [33])?
Its PDK is 4975.

And the PDK (Rattus norvegicus [34])?
The PDK was 2547.

And the PDK (Rattus norvegicus [35])?
Its PDK is 83.

And the PDK (Rattus norvegicus [36])?
Its PDK is 57.

And the PDK (Rattus norvegicus [37])?
Its PDK is 44.

What about the PDK (Rattus norvegicus [38]) of the same compound?
The PDK was 25.

What about the PDK (Rattus norvegicus [39]) of the same compound?
Its PDK is 26.

And the PDK (Rattus norvegicus [40])?
Its PDK is 18.

What about the PDK (Rattus norvegicus [41]) of the same compound?
Its PDK is 24.

And the PDK (Rattus norvegicus [42])?
Its PDK is 10.

What about the PDK (Rattus norvegicus [43]) of the same compound?
Its PDK is 5.

What about the PDK (Rattus norvegicus [44]) of the same compound?
Its PDK is 116.

And the PDK (Rattus norvegicus [45])?
Its PDK is 85.

What about the PDK (Rattus norvegicus [46]) of the same compound?
The PDK was 148.

From ChEMBL document CHEMBL1123977, “Synthesis, receptor binding, and tissue distribution of (17 alpha,20E)- and (17 alpha,20Z)-21-[125I]iodo-19-norpregna-1,3,5(10), 20-tetraene-3,17-diol ” (1988)
